Rows were chosen to be rich in hits. Some 3.1% of all compounds tested hit in one or more screens of this group.
HKDC1 inhibitor: HKDC1 hexokinase inhibitors, primary screen, biochemical, fluorescence, uHTS. recombinant HKDC1, G6PDH/diaphorase resazurin coupled fluorescence. 0.16% of 340,000 active. Q2TB90. inhibition, % at 20 µM. AID 493160, 2011;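 active = inhibition above about 35% when tested at 20 µM, limit read from the data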
Target sequence (Q2TB90 whole entry, looked up): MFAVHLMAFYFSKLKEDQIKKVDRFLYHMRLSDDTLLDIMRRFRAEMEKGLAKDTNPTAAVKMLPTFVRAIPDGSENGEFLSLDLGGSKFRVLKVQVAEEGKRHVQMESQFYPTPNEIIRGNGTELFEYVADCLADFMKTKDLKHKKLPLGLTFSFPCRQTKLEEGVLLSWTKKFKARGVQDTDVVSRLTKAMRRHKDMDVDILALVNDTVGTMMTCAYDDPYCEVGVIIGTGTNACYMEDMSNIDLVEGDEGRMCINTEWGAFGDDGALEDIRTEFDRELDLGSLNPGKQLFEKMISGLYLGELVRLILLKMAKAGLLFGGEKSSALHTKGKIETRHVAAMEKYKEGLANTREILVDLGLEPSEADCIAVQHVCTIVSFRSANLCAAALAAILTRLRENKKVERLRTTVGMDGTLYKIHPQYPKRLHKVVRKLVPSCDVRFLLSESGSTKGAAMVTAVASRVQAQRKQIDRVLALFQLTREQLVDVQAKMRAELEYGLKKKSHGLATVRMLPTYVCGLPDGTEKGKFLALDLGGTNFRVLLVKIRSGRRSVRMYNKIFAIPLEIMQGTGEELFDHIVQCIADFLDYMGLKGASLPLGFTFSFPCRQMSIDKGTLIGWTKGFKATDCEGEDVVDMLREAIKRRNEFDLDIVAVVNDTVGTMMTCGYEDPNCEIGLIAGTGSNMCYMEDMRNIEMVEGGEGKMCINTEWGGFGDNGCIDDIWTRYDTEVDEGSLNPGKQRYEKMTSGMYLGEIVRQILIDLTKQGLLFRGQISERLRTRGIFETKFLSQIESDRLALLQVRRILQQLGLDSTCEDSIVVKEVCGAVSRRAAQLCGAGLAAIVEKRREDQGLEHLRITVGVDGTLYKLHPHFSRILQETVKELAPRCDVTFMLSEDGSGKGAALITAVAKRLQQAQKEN
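Incubation: 90 min at room temperature in dark / Material: recombinant HKDC1 (HK5) hexokinase enzyme, produced in-house / Quantity: enzyme 5 µg/mL final / Compound: one dose of 20 µM, 1% DMSO / Reagent: glucose and ATP substrates / Buffer or medium: Tris pH 8.0 buffer with MgCl2, Tween-20, BSA, BME / Technique: resorufin fluorescence at 613 nm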
HSP90 inh: HSP90 inhibitors, primary screen, cell lysate, luminescence; 0.91% of 290,000 active; inhibition, % at 5.6 µM; Rabbit reticulocyte lysate, luciferase refolding luminescence, 3 h;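 active = inhibition above the screen-wide mean plus 3 SD, computed separately per campaign, cut at about 16% in these data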;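 also: inhibitors lower the luminescence because luciferase stays unfolded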
Hsp70 act: Hsp70 transcriptional activators, primary screen, cell-based, HeLa, Hsp70 promoter luciferase, luminescence, 10 µM. HeLa Hsp70 promoter luciferase reporter; scaled: vehicle 0, proteasome-inhibitor control 100%. activation, % at 10 µM. 0.04% of 200,000 active. AID 1203, 2008;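 active = activation above the mean across all tested compounds plus 3 SD, cutoff set per campaign, cut at about 5.5% in these data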
HSF1 activator: HSF-1 activators, primary screen, NIH3T3-HGL cells, MG132 stress, luminescence, single point; NIH3T3-HGL HSF-1 luciferase reporter, 8 h; 100% = twice DMSO control signal; activation, % at 9 µM; 1.7% of 300,000 active;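 active = mean replicate activation of at least 50% with a set share of replicates each reaching 50%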
HSF1 inh: HSF1 inhibitors in luciferase reporter cells, primary screen, cell-based, NIH3T3, luminescence; NIH3T3-HGL HSE-luciferase, MG132-induced, luminescence 8 h; hits give low values; activity change, negative = inhibition, % at 7.5 µM (by protocol); 0.77% of 300,000 active; AID 2098, 2009;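 active = more than half of replicate wells show activity change below -50%, luminescence cut by over half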;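 also: luciferase reports HSF-1 transcriptional activity via heat shock element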
TbHK1 inh: Trypanosoma brucei hexokinase 1 inhibitors, primary screen, biochemical, G6PDH-coupled NADH absorbance, MLSCN library | inhibition, % at 10 µM | recombinant TbHK1, G6PDH-coupled NADH A340 | AID 1430, 2008 | hexokinase 1 [Trypanosoma brucei] | 0.11% of 220,000 active;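 active = inhibition of 50% or more in the single-dose primary screen; inactive = inhibition below 50%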
HSP90 inh confirm: HSP90 inhibitors, confirmation, cell lysate, luminescence. shares compounds with HSP90 inh. rabbit reticulocyte lysate, luciferase refolding luminescence, 3 h. inhibition, % at 5.9 µM. 64% of 2,300 active. AID 1846, 2009; in the data active = inhibition above about 18%
FLuc counter: firefly luciferase inhibitors, HSP90 counter-screen, confirmation, artefact control for HSP90 inhibitor project, biochemical, luminescence, triplicate; shares compounds with HSP90 inh; purified native firefly luciferase; inhibition, % at 5.9 µM; 48% of 2,300 active; AID 1847, 2009;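 active = inhibition above the mean inhibition of all tested sample wells plus 3 SD, cut at about 10% in these data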
Large screens that a line does not name were inactive (follow-up assays come after a bar, where shown).

Cc1ccccc1CN1CCNC(=O)C1CC(=O)NC1CCCCCCC1 (configuration not stated)	none (no result: Hsp70 act, TbHK1 inh)
CSc1nnc([C@H](Cc2c[nH]c3ccccc23)NC(=O)OC(C)(C)C)o1	none (no result: Hsp70 act)
S=c1[nH]nc(SCc2ccccc2)c2[nH]cnc12	none (no result: HSP90 inh, Hsp70 act, HSF1 activator, HSF1 inh, TbHK1 inh)
Cc1ccc(-c2nc(-c3nccc4ccccc34)oc2-c2ccccc2)cc1	HSP90 inh 23, HSF1 activator 54 (no result: Hsp70 act) | HSP90 inh confirm 41 | FLuc counter 46
Cc1cc(C)cc(Nc2ncc3c(n2)CCCC3=O)c1	HSP90 inh 17.4 | HSP90 inh confirm 42.7 | FLuc counter 23.3
CCOc1ccc(S(=O)(=O)N2CCC(C(=O)OC(C)C(=O)NC3CCCCC3C)CC2)cc1 (configuration not stated)	none (no result: HSP90 inh, Hsp70 act, HSF1 activator, HSF1 inh, TbHK1 inh)
COc1cccc(Nc2nc(-c3sc(NC(=O)c4ccccc4)nc3C)cs2)c1	HSP90 inh 44.9 | HSP90 inh confirm inactive | FLuc counter inactive
Oc1c(N=Nc2ccc(F)cc2)ccc2ccccc12	none (no result: Hsp70 act, TbHK1 inh)
N#Cc1cc2ccc(N3CCOCC3)cc2cc1C#N	HSP90 inh 18 (no result: HSF1 activator, HSF1 inh) | HSP90 inh confirm inactive | FLuc counter inactive
Cc1cc2ccccc2n1CCNC(=O)c1cccs1	HSP90 inh 23 | HSP90 inh confirm 39 | FLuc counter inactive
COCCn1c(SCc2cccc(F)c2)nc2cc(C(=O)OC)ccc2c1=O	none (no result: Hsp70 act, TbHK1 inh)
CCC(=O)Nc1cccc(-c2ccc(N3CCCCC3)nn2)c1	HSP90 inh 24.5 (no result: Hsp70 act, TbHK1 inh) | HSP90 inh confirm 47.3 | FLuc counter 15.0
CCn1c(Cn2nnc(-c3ccccc3)n2)nnc1SCC(=O)Nc1cccc(C(C)=O)c1	none
N/C(=N\OC(=O)C(c1ccccc1)c1ccccc1)c1cccnc1	none
COc1ccc(N=Nc2ccc3ccccc3c2)c(O)c1	HSP90 inh 30 (no result: Hsp70 act, TbHK1 inh) | HSP90 inh confirm 53 | FLuc counter 55
COc1ccc(/C=C2\SC(=S)N(CCC(=O)Nc3ccc(O)cc3)C2=O)cc1	none (no result: Hsp70 act, TbHK1 inh)
O=C1OCC(CO)(CO)N=C1NNc1ccccc1[N+](=O)[O-]	HSP90 inh 21.1 (no result: Hsp70 act) | HSP90 inh confirm inactive | FLuc counter inactive
c1ccc(-c2nnc(-c3c[nH]c4ccccc34)nc2-c2ccccc2)cc1	none
COc1cccc2cc(C(=O)CS(=O)(=O)c3ccc(C(C)(C)C)cc3)c(=O)oc12	none (no result: Hsp70 act, TbHK1 inh)
CC(C)(C)c1ccc(C(=O)NCCOc2ccccc2)cc1	HSP90 inh 49, HSF1 inh -68 (no result: Hsp70 act, TbHK1 inh) | HSP90 inh confirm 70 | FLuc counter 65
CC(C)(C)n1nnnc1C(c1ccccc1F)N1CCN(C2CCCC2)CC1 (configuration not stated)	HSP90 inh 23 | HSP90 inh confirm inactive | FLuc counter inactive
O=C(O)c1cc(N/N=C/c2ccncc2)ccc1Cl	HSP90 inh 25 (no result: Hsp70 act) | HSP90 inh confirm 62 | FLuc counter 10
COC(=O)c1ccc2nc(-c3cccc(N)c3)cn2c1	HSP90 inh 36 | HSP90 inh confirm 71 | FLuc counter 54
Cc1ccc(C(C[N+](=O)[O-])c2c(C)[nH]n(-c3ccccc3)c2=O)cc1 (configuration not stated)	none
COC(=O)C(CCSC)NC(=O)c1cn(-c2ccc(OC)cc2)c(=O)c2ccccc12 (configuration not stated)	none (no result: Hsp70 act, TbHK1 inh)
CCOc1ccccc1NS(=O)(=O)c1cccs1	none
CCc1nnc(NC(=O)c2ccc(OC)cc2OC)s1	HSP90 inh 21 | HSP90 inh confirm 47 | FLuc counter 43
CCc1nnc(N/N=C/c2ccccc2Cl)n1N	HSP90 inh 71.9, HSF1 activator 72.5 | HSP90 inh confirm inactive | FLuc counter inactive
CCC(=O)Nc1cc(-c2nn(C)c(=O)c3ccccc23)ccc1OC	none
COc1ccc(CCCc2nnc(SCC(=O)NN)o2)c(C)c1	none (no result: Hsp70 act, TbHK1 inh)
CCCOc1ccc(-c2cc(C(F)(F)F)c(C#N)c(SCC(=O)O)n2)cc1	none
Nc1nnc(-c2ccccc2[N+](=O)[O-])o1	HSP90 inh 30 | HSP90 inh confirm inactive | FLuc counter inactive
Cc1nc(NC(=O)c2ccc(F)cc2)sc1C(=O)Nc1ccc2c(c1)CCC2	HSP90 inh 39.0 | HSP90 inh confirm 45.7 | FLuc counter inactive
CSc1ccc(/C=N/Nc2ccc(Cl)c(C(=O)O)c2)cc1	HSP90 inh 33 | HSP90 inh confirm 80 | FLuc counter 54
CS(=O)(=O)CCC(C(=O)O)N1C(=O)c2ccc(Oc3ccc(Cl)cc3)cc2C1=O (configuration not stated)	none (no result: Hsp70 act, TbHK1 inh)
Cc1ccc(-c2c[n+](CC(=O)Nc3nc(-c4ccc(F)cc4)cs3)c3n2CCC3)cc1	HSP90 inh 25.6 | HSP90 inh confirm 18.8 | FLuc counter inactive
O=C(COc1ccc(Br)cc1Cl)NC(=S)Nc1ccccn1	HSP90 inh 32.2 (no result: Hsp70 act, TbHK1 inh) | HSP90 inh confirm 38.1 | FLuc counter 32.5
CC(NC(=O)/C(=C/c1ccc(OC(F)F)cc1)c1ccccc1)c1ccccc1 (configuration not stated)	none
Cc1cccc(NS(=O)(=O)c2ccc(C)c(C(=O)NCc3ccncc3)c2)c1	none (no result: HSP90 inh, Hsp70 act, TbHK1 inh)
COc1ccc(C(=O)Nc2cccc(/C=C/c3nc4ccccc4c(=O)[nH]3)c2)cc1	HSP90 inh 28 (no result: Hsp70 act) | HSP90 inh confirm inactive | FLuc counter inactive
COc1ccc2cc(C(=O)N3CCc4ccccc43)[nH]c2c1	HSP90 inh 21.7, HSF1 activator 52.2 (no result: Hsp70 act, TbHK1 inh) | HSP90 inh confirm inactive | FLuc counter inactive
Cc1cc(C)c2sc(NC(=O)C3CC3)nc2c1	none (no result: Hsp70 act, TbHK1 inh)
Cc1cc(C)c2nc(N(CCCN(C)C)C(=O)c3ccc(S(=O)(=O)N4CC(C)OC(C)C4)cc3)sc2c1 (configuration not stated)	none (no result: HSP90 inh, Hsp70 act, TbHK1 inh)
CCN(CC)S(=O)(=O)c1ccc(/C=C/C(=O)O)cc1	none
NC(=O)Cn1c(=O)n(CCC(=O)Nc2ccc(F)cc2)c(=O)c2sccc21	none (no result: Hsp70 act, TbHK1 inh)
